Data: publication PMC8102310 (Cancer discovery, 2021)
Like-named read-outs stand apart in the source and are kept apart here.

Tests used:
[1] = test system: androgen-dependent and castration resistant prostate cancer cell lines; details: ref [35], [54]; cited from earlier work
BRD4 bromodomain = BRD4 bromodomain (Homo sapiens, UniProt O60885); format: cell-based
BRD2, 3, 4, 9 and WDR9 = assay: Bromoscan assay of 32 bromodomains; details: at 1 μM; minimal binding
97 kinases = assay: Screen of 97 kinases; format: biochemical; details: at 10 μM
[2] = test system: 44 receptors, enzymes and ion channels; assay: Safety screen of 44 receptors, enzymes and ion channels; format: biochemical; details: at 10 μM
VCaP = assay: Cell proliferation; format: cell-based; details: Homo sapiens, read-out: growth inhibition IC50
22Rv1 = assay: Cell proliferation; format: cell-based
LNCaP95 = assay: Cell proliferation; format: cell-based; details: LNCaP-95, read-out: growth inhibition IC50
[3] = test system: AR negative, hormone independent, cell lines; assay: Cell proliferation; format: cell-based; details: read-out: growth inhibition IC50
[4] = test system: JQ1 resistant 22Rv1 cells; assay: Cell proliferation in JQ1 resistant cells; format: cell-based; details: for resistance, resistant vs parental: JQ1 resistant 22Rv1 cells
Summary of the method: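 For resistance, 22Rv1 cells were cultured for 6 months in escalating BET inhibitor (30 nM up to 500 nM) or in 0.1% DMSO vehicle. Dose was raised only when morphology, viability and growth were good and after at least two passages at the prior dose. Parental (vehicle-cultured) and resistant cells were then compared for proliferation IC50.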

22Rv1 cells [5] = assay: AR and C-MYC signaling; format: cell-based
LNCaP95 cells = assay: AR and C-MYC signaling; format: cell-based
22Rv1 cells [6] = assay: Chromatin immunoprecipitation of CBP, p300 and AR-FL at AR binding sites; format: cell-based; details: 500nM, 10nM dihydrotestosterone
C4–2 cells = assay: as above; format: cell-based; details: 500nM, 10nM dihydrotestosterone
22Rv1 mouse xenografts = assay: 22Rv1 mouse xenograft; format: in vivo
CP50c PDX = assay: CP50c patient-derived xenograft; format: in vivo, mouse
Summary of the method: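 CP50c PDX was passaged twice in castrated mice, then fragments were grafted subcutaneously into castrated male NSG mice. Oral gavage dosing began at about 300–400 mm³, once daily, with 5% DMSO:95% methylcellulose (0.5% w/v) as vehicle or formulation. Volumes were taken every 2–3 days and grouped by 5-day intervals, n=6 per group. Growth was normalized to start, and time to 300% of starting volume served as the surrogate survival endpoint.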

LNCaP-Bic mouse = LNCaP-Bic mouse xenograft; format: in vivo
patients with mCRPC = assay: First in human phase I trial; format: in vivo

CNC(=O)Nc1ccc2c(c1)CC[C@@]21OC(=O)N(CC(=O)N(Cc2ccc(F)cc2)[C@@H](C)C(F)(F)F)C1=O [A-485]
cell death [1]: induce cell death

CC1=NN(c2ccc(C(=O)O)cc2)C(=O)/C1=C\c1ccc(-c2cc(C)c(C)cc2[N+](=O)[O-])o1 [C646]
cell death [1]: induce cell death

CO[C@H]1CC[C@H](n2c([C@@H]3CCCC(=O)N3c3ccc(F)c(F)c3)nc3cc(-c4c(C)noc4C)ccc32)CC1 [CCS1477]
IC50 (BRD4 bromodomain): 1060 nM | binding, % of control (BRD2, 3, 4, 9 and WDR9): 14–33 % of control | biochemical inhibitory activity (97 kinases): no biochemical inhibitory activity | biochemical inhibitory activity in safety screen [2]: no biochemical inhibitory activity | IC50 (VCaP): < 100 nM | IC50 (22Rv1; Homo sapiens, 22Rv1, read-out: growth inhibition IC50, 22Rv1): < 100 nM | IC50 (22Rv1; read-out: growth inhibition IC50, 22Rv1): 96 nM | IC50 (LNCaP95): < 100 nM | IC50 [3]: > 1000 nM | sensitivity of JQ1 resistant 22Rv1 cells to treatment ([4]; compared with parental): more sensitive | C-MYC protein expression (22Rv1 cells [5]; 22Rv1): reduced | expression of AR regulated genes (KLK2, KLK3 and TMPRSS2) (22Rv1 cells [5]; 48-hours): reduced | expression of AR regulated genes (KLK2, KLK3 and TMPRSS2) (LNCaP95 cells; 48-hours): reduced | C-MYC protein expression (LNCaP95 cells; LNCaP95): reduced | recruitment of CBP, p300 and AR-FL to AR binding sites (22Rv1 cells [6]): reduced the recruitment of CBP, p300 and AR-FL | recruitment of CBP, p300 and AR-FL to AR binding sites (C4–2 cells): reduced the recruitment of CBP, p300 and AR-FL | most effective tolerated dose (22Rv1 mouse xenografts; 22Rv1 xenograft): 20 mg/kg | concentration of CCS1477 in plasma and tumor (22Rv1 mouse xenografts; 24-hours after the last dose): undetectable | AR-FL, AR-V7 and C-MYC protein expression in tumors (22Rv1 mouse xenografts; after 7-days of treatment, all doses tested): reduced | plasma KLK3 concentrations (22Rv1 mouse xenografts; all doses): decrease | levels of CCS1477 in plasma or tumor (22Rv1 mouse xenografts; day 52): no detectable levels | tolerability (22Rv1 mouse xenografts; mouse, in vivo): well tolerated with no change in body weight or condition of the animals | tumor growth (22Rv1 mouse xenografts; oral, 10mg/kg QD, 20 mg/kg QD, 30 mg/kg QOD, vs vehicle): significantly (p=<0.001) impacted tumor growth | tumor growth inhibition after treatment stopped at 28-days (22Rv1 mouse xenografts; treatment stopped after 28-days): sustained until day 52 | median time to 300% growth (CP50c PDX; 20 mg/kg once-daily, vehicle 38): 56 days | survival (time to 300% growth) (CP50c PDX; oral 20 mg/kg QD vs vehicle): significantly (p=<0.001) prolonged survival | tumor growth (CP50c PDX; oral 20 mg/kg QD vs vehicle): significantly (p=0.02) reduced tumor growth | tumor growth compared to enzalutamide (LNCaP-Bic mouse): significantly (p=<0.001) reduced tumor growth | plasma KLK3 (patients with mCRPC; Patient 1, 50 mg BD 3-days-on-and-4 days-off): initial fall in plasma KLK3 which then stabilized | biopsy protein expression post-dose vs pre-dose (IHC) (patients with mCRPC; Patient 1, 50 mg BD, 4-hours post dose): reduction in AR-V7 and C-MYC protein expression | biopsy protein expression post-dose vs pre-dose (IHC) (patients with mCRPC; Patient 2, 25 mg BD, 3-hours post dose): reduction in C-MYC and Ki67 protein expression

Cc1sc2c(c1C)C(c1ccc(Cl)cc1)=N[C@@H](CC(=O)OC(C)(C)C)c1nnc(C)n1-2 [JQ1]
IC50 (22Rv1; read-out: IC50 in parental 22Rv1 cells, parental cells, vehicle cultured): 60 nM | resistance, resistant vs parental [4]: > 100 fold | IC50 ([4]; read-out: IC50 in JQ1 resistant 22Rv1 cells, resistant cells): 7300 nM

Cc1sc2c(c1C)C(c1ccc(Cl)cc1)=N[C@@H](CC(=O)Nc1ccc(O)cc1)c1nnc(C)n1-2 [OTX-015]
resistance, resistant vs parental [4]: > 100 fold

I-BET151
resistance, resistant vs parental [4]: > 100 fold
